Experimental data reported in ChEMBL document CHEMBL1147446, “Antagonists of human CCR5 receptor containing 4-(pyrazolyl)piperidine side chains. Part 3: SAR studies on the benzylpyrazole segment” (Bioorg Med Chem Lett, 2004).

Legend:
[1] = molecular target: C-C chemokine receptor type 5 (Homo sapiens, UniProt P51681); test: Inhibitory concentration for displacement of [125I]-MIP-1 alpha from recombinant human CC chemokine receptor 5 (CCR5) expressed in CHO cell; format: cell-based
How it was run: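 Competitive binding to CCR5 on CHO cell membranes, read as displacement of [125I]-labeled MIP-1α. IC50 values are means of triplicate determinations. Standard errors were normally <15% within an assay. Assay-to-assay variation was within ±2-fold, judged from a standard compound.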

HeLa [2] = test: Antiviral activities in a cell culture HIV-1 infectivity inhibition assay using HeLa cells plus 50% normal human serum; format: functional
HeLa [3] = test: Antiviral activities in a cell culture HIV-1 infectivity inhibition assay using HeLa cells; format: functional; conditions: Homo sapiens

Sequence of C-C chemokine receptor type 5 (P51681 whole entry): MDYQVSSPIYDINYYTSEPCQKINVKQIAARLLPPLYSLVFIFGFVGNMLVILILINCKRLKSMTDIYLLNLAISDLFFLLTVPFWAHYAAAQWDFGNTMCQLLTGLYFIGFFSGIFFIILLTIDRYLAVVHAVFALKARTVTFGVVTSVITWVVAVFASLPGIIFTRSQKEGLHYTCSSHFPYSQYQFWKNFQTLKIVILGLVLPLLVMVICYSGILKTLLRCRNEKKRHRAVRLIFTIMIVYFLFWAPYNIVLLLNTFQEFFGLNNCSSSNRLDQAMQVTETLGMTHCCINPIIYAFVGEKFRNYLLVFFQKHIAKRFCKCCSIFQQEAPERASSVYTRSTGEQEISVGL

Row | IC50 [1] [nM] | IC90 (HeLa [3]) [nM] | Structure (SMILES) | IC90 (HeLa [2]) [nM]
1 | 1.3 | 3.7 | CCn1nc(Cc2ccc(Cl)cc2)cc1C1CCN(C[C@H]2CN([C@@H](C(=O)O)C(C)C)C[C@@H]2c2cccc(F)c2)CC1 | 300
2 | 0.6 | 1.2 | CCn1nc(Cc2ccc(OC3CCC3)cc2)cc1C1CCN(C[C@H]2CN([C@@H](C(=O)O)C(C)C)C[C@@H]2c2cccc(F)c2)CC1 | 100
3 | 1.2 | < 0.14 | CC[C@H](C)[C@H](C(=O)O)N1C[C@H](CN2CCC(c3cc(Cc4cccc(OC)c4)nn3CC)CC2)[C@@H](c2cccc(F)c2)C1 | 100
4 | 0.4 | < 0.14 | CCOc1ccc(Cc2cc(C3CCN(C[C@H]4CN([C@@H](C(=O)O)C(C)C)C[C@@H]4c4cccc(F)c4)CC3)n(CC)n2)cc1F | 100
5 | 0.6 | 1.2 | CCn1nc(Cc2ccc(O)cc2)cc1C1CCN(C[C@H]2CN([C@@H](C(=O)O)C(C)C)C[C@@H]2c2cccc(F)c2)CC1 | 33
6 | 0.9 | < 0.14 | CC[C@H](C)[C@H](C(=O)O)N1C[C@H](CN2CCC(c3cc(Cc4cccc(C#N)c4)nn3CC)CC2)[C@@H](c2cccc(F)c2)C1 | 11
7 | 1 | 0.4 | CCOc1ccc(Cc2cc(C3CCN(C[C@H]4CN([C@@H](C(=O)O)C(C)C)C[C@@H]4c4cccc(F)c4)CC3)n(CC)n2)cc1 | 300
8 | 2.6 | 0.4 | CC[C@@H](C)[C@H](C(=O)O)N1C[C@H](CN2CCC(c3cc(Cc4ccc(OC)c(OC)c4)nn3CC)CC2)[C@@H](c2cccc(F)c2)C1 | 33
9 | 1.3 | < 0.14 | CC[C@H](C)[C@H](C(=O)O)N1C[C@H](CN2CCC(c3cc(Cc4ccc(C#N)cc4)nn3CC)CC2)[C@@H](c2cccc(F)c2)C1 | 3.7
10 | 0.5 | < 0.14 | CCn1nc(Cc2ccc(OC(F)F)cc2)cc1C1CCN(C[C@H]2CN([C@@H](C(=O)O)C(C)C)C[C@@H]2c2cccc(F)c2)CC1 | 100
11 | 5 | 100 | CCn1nc(Cc2ccc(F)cc2F)cc1C1CCN(C[C@H]2CN([C@@H](C(=O)O)C(C)C)C[C@@H]2c2cccc(F)c2)CC1 | > 300
12 | 0.8 | 1.2 | CCn1nc(Cc2ccc(OC)c(C#N)c2)cc1C1CCN(C[C@H]2CN([C@@H](C(=O)O)C(C)C)C[C@@H]2c2cccc(F)c2)CC1 | 300

More lines, now with the values behind:

Row | Structure (SMILES) | IC50 [1] [nM] | IC90 (HeLa [3]) [nM] | IC90 (HeLa [2]) [nM]
13 | CCn1nc(Cc2cc(C(F)(F)F)cc(C(F)(F)F)c2)cc1C1CCN(C[C@H]2CN([C@@H](C(=O)O)C(C)(C)C)C[C@@H]2c2cccc(F)c2)CC1 | 2.3 | 11 | > 300
14 | CCn1nc(CC2CCCCC2)cc1C1CCN(C[C@H]2CN([C@@H](C(=O)O)C(C)C)C[C@@H]2c2cccc(F)c2)CC1 | 2.3 | 33 | > 300
15 | CC[C@H](C)[C@H](C(=O)O)N1C[C@H](CN2CCC(c3cc(Cc4ccc(OCc5ccccc5)cc4)nn3CC)CC2)[C@@H](c2cccc(F)c2)C1 | 0.7 | 3.7 | 300
16 | CC[C@H](C)[C@H](C(=O)O)N1C[C@H](CN2CCC(c3cc(Cc4ccc(OC(C)C)cc4)nn3CC)CC2)[C@@H](c2cccc(F)c2)C1 | 0.8 | < 0.14 | 33
17 | CCn1nc(Cc2ccc(OC(F)F)cc2)cc1C1CCN(C[C@H]2CN([C@@H](C(=O)O)C(C)(C)C)C[C@@H]2c2cccc(F)c2)CC1 | 0.5 | < 0.14 | 11
18 | CCn1nc(CC2CCCCC2)cc1C1CCN(C[C@H]2CN([C@@H](C(=O)O)C(C)(C)C)C[C@@H]2c2cccc(F)c2)CC1 | 1.1 | 3.7 | 300
19 | CC[C@@H](C)[C@H](C(=O)O)N1C[C@H](CN2CCC(c3cc(Cc4ccc(OCc5ccccc5)cc4)nn3CC)CC2)[C@@H](c2cccc(F)c2)C1 | 0.5 | 3.7 | 100
20 | CC[C@H](C)[C@H](C(=O)O)N1C[C@H](CN2CCC(c3cc(Cc4ccc5ccccc5c4)nn3CC)CC2)[C@@H](c2cccc(F)c2)C1 | 0.3 | < 0.14 | 300
21 | CC[C@H](C)[C@H](C(=O)O)N1C[C@H](CN2CCC(c3cc(Cc4ccc(S(=O)(=O)c5ccccc5)cc4)nn3CC)CC2)[C@@H](c2cccc(F)c2)C1 | 0.6 | < 0.14 | 11
22 | CC[C@@H](C)[C@H](C(=O)O)N1C[C@H](CN2CCC(c3cc(Cc4ccccc4)nn3CC)CC2)[C@@H](c2cccc(F)c2)C1 | 0.9 | 0.4 | 300
23 | CCn1nc(Cc2ccc3c(c2)OCO3)cc1C1CCN(C[C@H]2CN([C@@H](C(=O)O)C(C)(C)C)C[C@@H]2c2cccc(F)c2)CC1 | 0.7 | < 0.14 | 33
24 | CC[C@H](C)[C@H](C(=O)O)N1C[C@H](CN2CCC(c3cc(Cc4ccc(C(F)(F)F)cc4)nn3CC)CC2)[C@@H](c2cccc(F)c2)C1 | 0.5 | < 0.14 | 33
25 | CCn1nc(Cc2ccc(F)cc2F)cc1C1CCN(C[C@H]2CN([C@@H](C(=O)O)C3CCCCC3)C[C@@H]2c2cccc(F)c2)CC1 | 1.5 | 0.4 | 33
26 | CC[C@H](C)[C@H](C(=O)O)N1C[C@H](CN2CCC(c3cc(Cc4ccc(OCC(F)(F)F)cc4)nn3CC)CC2)[C@@H](c2cccc(F)c2)C1 | 0.6 | 0.4 | 33
27 | CC[C@@H](C)[C@H](C(=O)O)N1C[C@H](CN2CCC(c3cc(Cc4ccc(OC(F)(F)F)cc4)nn3CC)CC2)[C@@H](c2cccc(F)c2)C1 | 0.6 | 1.2 | 100
28 | CCn1nc(Cc2ccc(Cl)cc2)cc1C1CCN(C[C@H]2CN([C@@H](C(=O)O)C3CCCCC3)C[C@@H]2c2cccc(F)c2)CC1 | 0.9 | 0.4 | 100
29 | CC[C@@H](C)[C@H](C(=O)O)N1C[C@H](CN2CCC(c3cc(Cc4cc(C(F)(F)F)cc(C(F)(F)F)c4)nn3CC)CC2)[C@@H](c2cccc(F)c2)C1 | 1.6 | 33 | > 300
30 | CCOc1cccc(Cc2cc(C3CCN(C[C@H]4CN([C@@H](C(=O)O)[C@@H](C)CC)C[C@@H]4c4cccc(F)c4)CC3)n(CC)n2)c1 | 0.9 | < 0.14 | 100
31 | CC[C@@H](C)[C@H](C(=O)O)N1C[C@H](CN2CCC(c3cc(Cc4ccc5ccccc5c4)nn3CC)CC2)[C@@H](c2cccc(F)c2)C1 | 0.2 | < 0.14 | 300
32 | CCn1nc(Cc2ccc(S(=O)(=O)c3ccccc3)cc2)cc1C1CCN(C[C@H]2CN([C@@H](C(=O)O)C(C)(C)C)C[C@@H]2c2cccc(F)c2)CC1 | 1.1 | < 0.14 | 3.7
33 | CCn1nc(Cc2ccc(S(=O)(=O)c3ccccc3)cc2)cc1C1CCN(C[C@H]2CN([C@@H](C(=O)O)C(C)C)C[C@@H]2c2cccc(F)c2)CC1 | 1.3 | 0.4 | 33
34 | CCCCOc1ccc(Cc2cc(C3CCN(C[C@H]4CN([C@@H](C(=O)O)[C@H](C)CC)C[C@@H]4c4cccc(F)c4)CC3)n(CC)n2)cc1 | 0.8 | 3.7 | 100
35 | CCn1nc(Cc2cccnc2)cc1C1CCN(C[C@H]2CN([C@@H](C(=O)O)C3CCCCC3)C[C@@H]2c2cccc(F)c2)CC1 | 3.9 | 0.4 | 33
